Assay [1] addresses T1, Muscarinic acetylcholine receptor M1 (Homo sapiens, UniProt P11229).
T1 sequence (P11229 whole entry): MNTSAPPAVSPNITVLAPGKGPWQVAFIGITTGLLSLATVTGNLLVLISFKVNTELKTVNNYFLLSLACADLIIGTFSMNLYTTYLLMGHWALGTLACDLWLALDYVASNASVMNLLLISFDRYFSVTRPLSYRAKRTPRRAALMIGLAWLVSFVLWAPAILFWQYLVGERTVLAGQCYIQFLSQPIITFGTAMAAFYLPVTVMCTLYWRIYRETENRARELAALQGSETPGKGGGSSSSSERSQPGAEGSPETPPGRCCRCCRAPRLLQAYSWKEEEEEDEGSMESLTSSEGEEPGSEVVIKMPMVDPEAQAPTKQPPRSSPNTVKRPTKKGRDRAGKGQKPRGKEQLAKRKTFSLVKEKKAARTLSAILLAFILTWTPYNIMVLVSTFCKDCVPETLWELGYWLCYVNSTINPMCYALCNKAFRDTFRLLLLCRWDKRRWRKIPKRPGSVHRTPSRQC
Put plainly: Displacement of [3H]N-methylscopolamine from human muscarinic M1 receptor expressed in CHO-K1 cells. The class given is cell-based.

Assay [2] has as its target T2, Muscarinic acetylcholine receptor M2 (Homo sapiens, UniProt P08172).
T2 sequence (P08172 whole entry): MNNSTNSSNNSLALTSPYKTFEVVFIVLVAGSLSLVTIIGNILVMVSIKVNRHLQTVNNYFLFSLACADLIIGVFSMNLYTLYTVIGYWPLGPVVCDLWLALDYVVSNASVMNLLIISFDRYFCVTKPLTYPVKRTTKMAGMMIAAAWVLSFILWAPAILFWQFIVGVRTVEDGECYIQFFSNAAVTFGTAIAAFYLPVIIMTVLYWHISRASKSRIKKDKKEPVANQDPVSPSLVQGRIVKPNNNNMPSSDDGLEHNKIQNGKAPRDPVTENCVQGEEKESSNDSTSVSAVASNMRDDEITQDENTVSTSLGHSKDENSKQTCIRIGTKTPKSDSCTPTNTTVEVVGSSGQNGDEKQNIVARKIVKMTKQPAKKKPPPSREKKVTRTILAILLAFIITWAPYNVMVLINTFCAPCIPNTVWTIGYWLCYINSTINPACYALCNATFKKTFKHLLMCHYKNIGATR
The assay is described as follows: Displacement of [3H]N-methylscopolamine from human muscarinic M2 receptor expressed in CHO-K1 cells. The class given is cell-based. Summed up: (§1)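 Binding was measured in CHO-K1 stable transfectants expressing the human receptor subtype. Labelled ligand was [³H]-N-methylscopolamine chloride. Values are the mean of three experiments performed in triplicate.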

In assay [3] the target is T3, Muscarinic acetylcholine receptor M3 (Homo sapiens, UniProt P20309). The assay is described as follows: Displacement of [3H]N-methylscopolamine from human muscarinic M3 receptor expressed in CHO-K1 cells. The class given is cell-based.
Target sequence in this assay (P20309 whole entry): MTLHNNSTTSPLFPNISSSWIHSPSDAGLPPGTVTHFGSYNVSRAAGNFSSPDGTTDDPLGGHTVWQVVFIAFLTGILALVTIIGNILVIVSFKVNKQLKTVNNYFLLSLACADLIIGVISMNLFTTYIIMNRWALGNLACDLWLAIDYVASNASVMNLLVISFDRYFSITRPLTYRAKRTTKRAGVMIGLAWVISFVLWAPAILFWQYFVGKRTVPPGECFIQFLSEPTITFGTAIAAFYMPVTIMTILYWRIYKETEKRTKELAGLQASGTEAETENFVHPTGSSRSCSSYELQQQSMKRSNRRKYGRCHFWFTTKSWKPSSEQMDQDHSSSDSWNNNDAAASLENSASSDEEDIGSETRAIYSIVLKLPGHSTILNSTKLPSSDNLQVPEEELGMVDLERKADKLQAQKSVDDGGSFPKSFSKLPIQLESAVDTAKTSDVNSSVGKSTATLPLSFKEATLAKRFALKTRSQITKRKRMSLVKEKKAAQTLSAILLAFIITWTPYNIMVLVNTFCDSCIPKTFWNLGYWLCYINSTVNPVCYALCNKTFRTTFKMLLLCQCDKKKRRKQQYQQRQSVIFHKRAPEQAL
Assay [4] concerns the target T4, Muscarinic acetylcholine receptor M4 (Homo sapiens, UniProt P08173).
T4 sequence (P08173 whole entry): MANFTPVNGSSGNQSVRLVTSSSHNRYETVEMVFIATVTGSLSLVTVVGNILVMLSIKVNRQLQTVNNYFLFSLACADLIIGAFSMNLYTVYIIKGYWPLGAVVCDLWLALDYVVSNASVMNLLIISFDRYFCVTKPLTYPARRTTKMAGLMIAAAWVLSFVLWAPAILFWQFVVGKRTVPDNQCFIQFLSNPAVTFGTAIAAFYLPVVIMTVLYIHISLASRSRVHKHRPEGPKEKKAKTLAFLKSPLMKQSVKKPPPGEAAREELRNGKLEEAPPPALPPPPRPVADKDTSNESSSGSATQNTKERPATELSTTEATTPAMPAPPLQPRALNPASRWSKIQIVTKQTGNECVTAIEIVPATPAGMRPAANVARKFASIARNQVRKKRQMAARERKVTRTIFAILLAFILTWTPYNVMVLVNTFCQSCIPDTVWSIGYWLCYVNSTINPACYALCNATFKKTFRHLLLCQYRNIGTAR
Put plainly: Displacement of [3H]N-methylscopolamine from human muscarinic M4 receptor expressed in CHO-K1 cells. The class given is cell-based. Summed up:
as §1

For assay [5], the target named is T5, Muscarinic acetylcholine receptor M5 (Homo sapiens, UniProt P08912).
T5 sequence (P08912 whole entry): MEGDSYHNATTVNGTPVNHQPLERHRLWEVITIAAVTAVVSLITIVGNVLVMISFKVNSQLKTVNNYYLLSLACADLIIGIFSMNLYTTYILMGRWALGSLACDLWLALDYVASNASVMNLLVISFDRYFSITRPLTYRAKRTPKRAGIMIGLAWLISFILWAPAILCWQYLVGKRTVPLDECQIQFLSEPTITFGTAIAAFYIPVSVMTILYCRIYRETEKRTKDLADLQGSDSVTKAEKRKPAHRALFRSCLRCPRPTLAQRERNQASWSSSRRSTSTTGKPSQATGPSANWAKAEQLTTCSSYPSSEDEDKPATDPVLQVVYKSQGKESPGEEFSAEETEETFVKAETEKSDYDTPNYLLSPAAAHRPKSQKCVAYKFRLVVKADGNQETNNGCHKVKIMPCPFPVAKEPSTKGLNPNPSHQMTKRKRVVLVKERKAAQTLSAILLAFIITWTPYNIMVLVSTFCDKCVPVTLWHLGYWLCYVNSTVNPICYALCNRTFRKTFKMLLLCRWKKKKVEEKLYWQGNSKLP
The assay is described as follows: Displacement of [3H]N-methylscopolamine from human muscarinic M5 receptor expressed in CHO-K1 cells. The class given is cell-based. Summed up: as §1

Assay [6] addresses T3, Muscarinic acetylcholine receptor M3. Put plainly: Antagonist activity at human muscarinic M3 receptor expressed in CHO cells assessed as inhibition of carbachol-induced Eu-GTP binding. The class given is cell-based. Summed up:
(§2)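 Membranes from CHO-K1 cells stably expressing the human receptor subtype. Agonist was carbachol, and the read-out was carbachol-stimulated binding of the non-hydrolysable analogue Eu-GTP to Gα subunits. pKb was estimated functionally by concentration-ratio analysis. Values are the mean of three experiments run in triplicate.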
Target sequence in this assay (P20309 whole entry, looked up): as the sequence (P20309 whole entry) above

For assay [7], the target named is T6, Muscarinic acetylcholine receptor M4 (Homo sapiens) (UniProt P08173).
T6 sequence (whole entry): T4 sequence (P08173 whole entry)
The assay is described as follows: Antagonist activity at human muscarinic M4 receptor expressed in CHO cells assessed as inhibition of carbachol-induced Eu-GTP binding. The class given is cell-based. The gist of the method: as §2

In assay [8] the target is T7, Muscarinic acetylcholine receptor M5 (Homo sapiens) (UniProt P08912).
T7 sequence (whole entry): T5 sequence (P08912 whole entry)
The assay is described as follows: Antagonist activity at human muscarinic M5 receptor expressed in CHO cells assessed as inhibition of carbachol-induced Eu-GTP binding. The class given is cell-based. The gist of the method: as §2

Assay [9] has as its target T8, Muscarinic acetylcholine receptor M1 (Homo sapiens) (UniProt P11229).
T8 sequence (whole entry): T1 sequence (P11229 whole entry)
The assay is described as follows: Antagonist activity at human muscarinic M1 receptor expressed in CHO cells assessed as inhibition of basal Eu-GTP binding. The class given is cell-based.

Assay [10] concerns the target T9, Muscarinic acetylcholine receptor M2 (Homo sapiens) (UniProt P08172).
T9 sequence (whole entry): T2 sequence (P08172 whole entry)
The assay is described as follows: Antagonist activity at human muscarinic M2 receptor expressed in CHO cells assessed as inhibition of basal Eu-GTP binding. The class given is cell-based.

For assay [11], the target named is T3, Muscarinic acetylcholine receptor M3. The assay is described as follows: Antagonist activity at human muscarinic M3 receptor expressed in CHO cells assessed as inhibition of basal Eu-GTP binding. The class given is cell-based.
Target sequence in this assay (P20309 whole entry, looked up): as the sequence (P20309 whole entry) above
Assay [12] has as its target T6, Muscarinic acetylcholine receptor M4 (Homo sapiens). The assay is described as follows: Antagonist activity at human muscarinic M4 receptor expressed in CHO cells assessed as inhibition of basal Eu-GTP binding. The class given is cell-based.
In assay [13] the target is T7, Muscarinic acetylcholine receptor M5 (Homo sapiens). Put plainly: Antagonist activity at human muscarinic M5 receptor expressed in CHO cells assessed as inhibition of basal Eu-GTP binding. The class given is cell-based.
Assay [14] addresses T4, Muscarinic acetylcholine receptor M4. The assay is described as follows: Antagonist activity at human muscarinic M4 receptor expressed in CHO cells assessed as blockade of carbachol-induced inhibition of forskolin-stimulated cAMP accumulation. The class given is functional, cell-based.
Assay [15] deals with T8, Muscarinic acetylcholine receptor M1 (Homo sapiens). Put plainly: Antagonist activity at human muscarinic M1 receptor expressed in CHO cells assessed as inhibition of carbachol-induced Eu-GTP binding. The class given is cell-based. The gist of the method: as §2
Assay [16] deals with T9, Muscarinic acetylcholine receptor M2 (Homo sapiens). The assay is described as follows: Antagonist activity at human muscarinic M2 receptor expressed in CHO cells assessed as inhibition of carbachol-induced Eu-GTP binding. The class given is cell-based. The gist of the method: as §2

Where a name gives a salt, the structure may show the parent alone. Activity calls are given as the source filed them. The calls are words filed in the database; no cut-off is given here.

On to `C[N+]1(CCCC(O)(c2ccccc2)c2ccccc2)CCN(CCCC(O)(c2ccccc2)c2ccccc2)CC1`, for which the Ki was 7.08 µM in [1]; 2.29 µM in assay [2]; 5.5 µM in assay [3]; 1.23 µM in [4]; 1.55 µM in assay [5].
For `OC(CCCN1CCCCC1)(c1ccccc1)c1ccccc1` [DIPHENIDOL HYDROCHLORIDE], the inhibition constant (Ki) in [2] was 2.82 µM; in assay [4] it was 0.912 µM; in assay [5] it was 1.29 µM.
Turning to `C[N+]1(CCCC(O)(c2ccccc2)c2ccccc2)CCN(c2ccccc2)CC1`, the Ki is 17.4 µM in assay [1]; 25.7 µM in assay [2]; 7.59 µM in [3]; 22.9 µM in [4]; 6.92 µM in assay [5].
Take `OC(CCCN1CCN(c2ccccc2)CC1)(c1ccccc1)c1ccccc1`: the Ki in assay [1] is 363 µM; in [2], 457 µM; in assay [3] it was 70.8 µM; in assay [4], 100 µM; in assay [5], 123 µM.
For `CN(CCCC(O)(c1ccccc1)c1ccccc1)CCN(C)CCCC(O)(c1ccccc1)c1ccccc1` the same measures were 245 µM, 214 µM, 380 µM, 162 µM and 229 µM.
For `C[N+]1(CCCC(O)(c2ccccc2)c2ccccc2)CCCCC1` the same measures were 0.2 µM, 0.275 µM, 0.275 µM, 0.288 µM and 0.708 µM.
For `C[N+](C)(CCCC(O)(c1ccccc1)c1ccccc1)CC[N+](C)(C)CCCC(O)(c1ccccc1)c1ccccc1` the same measures were 26.3 µM, 47.9 µM, 43.7 µM, 11.2 µM and 18.2 µM.
`CN(CCCN(C)CCCC(O)(c1ccccc1)c1ccccc1)CCCC(O)(c1ccccc1)c1ccccc1`: the Ki in [1] is 1.35 µM; in [2] it was 5.5 µM; in [3], 1.74 µM; in assay [4] it was 0.617 µM; in assay [5], 0.832 µM.
As to `C[N+]1(C)CCC(C2CC[N+](C)(CCCC(O)(c3ccccc3)c3ccccc3)CC2)CC1` (stereo unspecified), the Ki in assay [1] is 8.32 µM; in assay [2] it was 4.37 µM; in [3], 3.63 µM; in assay [4], 2.69 µM; in assay [5] it was 25.7 µM.
For `OC(CCCN1CCNCC1)(c1ccccc1)c1ccccc1` the same measures were 0.603 µM, 7.24 µM, 0.661 µM, 1.17 µM and 1.41 µM.
`CN1CCC(C2CCN(CCCC(O)(c3ccccc3)c3ccccc3)CC2)CC1`: the Ki in [1] was 5.75 µM; in assay [2] it was 3.98 µM; in assay [3], 5.25 µM; in assay [4], 1.17 µM; in [5], 2.88 µM.
For the compound `C[N+]1(CCCC(O)(c2ccccc2)c2ccccc2)CCC(C2CC[N+](C)(CCCC(O)(c3ccccc3)c3ccccc3)CC2)CC1` (stereo unspecified), the pKb in assay [6] was determined as 6.25; in [7], 7.83; in [8] it was 6.02; in [15], 6.04; in [16] it was 6.1. The result in assay [9], in [10], in assay [11], in [12] and in [13] was inactive. In assay [14], the EC50 was determined as 0.067 µM. For the same compound, the IC50 in [14] was determined as 0.067 µM. Further, the Ki in assay [1] is 0.603 µM; in assay [2], 0.363 µM; in [3], 0.372 µM; in [4], 0.0126 µM; in [5], 0.589 µM.
Regarding `C[N+]1(C)CCN(CCCC(O)(c2ccccc2)c2ccccc2)CC1`, the inhibition constant (Ki) in assay [1] was 2.95 µM; in assay [2], 23.4 µM; in [3], 4.07 µM; in assay [4], 4.79 µM; in [5] it was 9.55 µM.
Taken in the same sequence, the figures for `CN1CCN(CCCC(O)(c2ccccc2)c2ccccc2)CC1` were 7.76 µM, 35.5 µM, 7.41 µM, 9.77 µM and 13.5 µM.
For `OC(CCCN1CCN(CCCC(O)(c2ccccc2)c2ccccc2)CC1)(c1ccccc1)c1ccccc1` the same measures were 851 µM, 178 µM, 87.1 µM, 22.4 µM and 23.4 µM.
For the compound `OC(CCCN1CCC(C2CCN(CCCC(O)(c3ccccc3)c3ccccc3)CC2)CC1)(c1ccccc1)c1ccccc1`, the pKb was 6.14 in [6]; 7.21 in assay [7]; 6.4 in assay [8]; 5.92 in assay [15]; 5.82 in [16]. Besides, the result in [9], in [10], in assay [11], in assay [12] and in [13] was inactive. For the same compound, in assay [14], the EC50 is 0.138 µM. Further, the Ki in assay [1] is 0.794 µM; in assay [2], 0.871 µM; in [3], 0.724 µM; in assay [4], 0.0741 µM; in assay [5] it was 0.776 µM.
Turning to `C[N+](C)(CCCC(O)(c1ccccc1)c1ccccc1)CCC[N+](C)(C)CCCC(O)(c1ccccc1)c1ccccc1`, the Ki in assay [1] is 7.24 µM; in [2], 12 µM; in assay [3] it was 12.3 µM; in [4], 11.2 µM; in [5], 7.59 µM.

The values above are taken from ChEMBL document CHEMBL1144815, “Diphenidol-related diamines as novel muscarinic M4 receptor antagonists” (Bioorg Med Chem Lett, 2008).
